Data published in ChEMBL document CHEMBL1132232, “7alpha-Iodo and 7alpha-fluoro steroids as androgen receptor-mediated imaging agents” (J Med Chem, 1999).

Assays:
Rattus norvegicus [1] = experiment: Distribution of tissue Radioactivity following Intravenous injection into castrated male rat thyroid at 4 hours time; format: ADME, organism-based, Thyroid gland; conditions: in vivo
Method in brief: (§1)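 Male Sprague–Dawley rats, about 250 g, were castrated and injected the next day via the tail vein with 5.4 μCi (2.4 pmol) of 125I tracer in ethanol/saline (1:4). There were 5–6 rats per group. At 0.5, 1, 2 or 4 h, rats were ether-anesthetized and killed by exsanguination. Tissues were dissected, weighed and counted, giving % injected dose/g and prostate/blood ratios.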

Rattus norvegicus [2] = experiment: Distribution of tissue Radioactivity following subcutaneous injection of […] of 5-alpha-DHT 15 min before the administration of the [125I]- tracer castrated male rat fat at 1 hour time; format: ADME, organism-based, Adipose tissue; conditions: in vivo, sc
Method in brief: (§2)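 Castrated male Sprague–Dawley rats, about 250 g, received 5α-DHT subcutaneously in propylene glycol/saline (3:2) 15 min before a tail-vein 125I tracer (5.4 μCi, 2.4 pmol, in ethanol/saline 1:4). There were 5–6 rats per group. At 1 h, rats were ether-anesthetized and exsanguinated. Tissues were weighed and counted as % injected dose/g, plus the prostate/blood ratio.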

Rattus norvegicus [3] = experiment: Distribution of tissue Radioactivity following subcutaneous injection of […] of 5-alpha-DHT 15 min before the administration of the [125I]- tracer castrated male rat kidney at 1 hour time; format: ADME, organism-based; conditions: in vivo, sc; method in brief: as §2
Rattus norvegicus [4] = experiment: Distribution of tissue Radioactivity following subcutaneous injection of […] of 5-alpha-DHT 15 min before the administration of the [125I]- tracer castrated male rat muscle at 1 hour time; format: ADME, organism-based; conditions: in vivo, sc; method in brief: as §2
Rattus norvegicus [5] = experiment: Distribution of tissue radioactivity following subcutaneous injection of […] of 5-alpha-DHT 15 min before the administration of the [125I] tracer castrated male rat prostate 1 hour time; format: ADME, organism-based, Prostate gland; conditions: in vivo, sc
Rattus norvegicus [6] = experiment: Distribution of tissue Radioactivity following subcutaneous injection of […] of 5-alpha-DHT 15 min before the administration of the [125I]- tracer castrated male rat thyroid at 1 hour time; format: ADME, organism-based, Thyroid gland; conditions: in vivo, sc
Rattus norvegicus [7] = experiment: Distribution of tissue Radioactivity following Intravenous injection into castrated male rat liver at 0.5 hours time; format: ADME, organism-based; conditions: in vivo; method in brief: as §1
Rattus norvegicus [8] = experiment: Distribution of tissue Radioactivity following Intravenous injection into castrated male rat liver at 4 hours time; format: ADME, organism-based; conditions: in vivo; method in brief: as §1
Rattus norvegicus [9] = experiment: Distribution of tissue Radioactivity following Intravenous injection into castrated male rat lung at 0.5 hours time; format: ADME, organism-based; conditions: in vivo; method in brief: as §1
Rattus norvegicus [10] = experiment: Distribution of tissue Radioactivity following Intravenous injection into castrated male rat lung at 4 hours time; format: ADME, organism-based; conditions: in vivo; method in brief: as §1
Rattus norvegicus [11] = experiment: Distribution of tissue Radioactivity following Intravenous injection into castrated male rat muscle at 1 hour time; format: ADME, organism-based; conditions: in vivo; method in brief: as §1
Rattus norvegicus [12] = experiment: Distribution of tissue Radioactivity following Intravenous injection into castrated male rat muscle at 2 hours time; format: ADME, organism-based; conditions: in vivo; method in brief: as §1
Rattus norvegicus [13] = experiment: Distribution of tissue Radioactivity following Intravenous injection into castrated male rat prostate at 1 hours time; format: ADME, organism-based, Prostate gland; conditions: in vivo; method in brief: as §1
Rattus norvegicus [14] = experiment: Distribution of tissue Radioactivity following Intravenous injection into castrated male rat prostate at 2 hours time; format: ADME, organism-based, Prostate gland; conditions: in vivo; method in brief: as §1
Rattus norvegicus [15] = experiment: Distribution of tissue Radioactivity following Intravenous injection into castrated male rat prostate/blood at 0.5 hours time; format: ADME, organism-based; conditions: in vivo; method in brief: as §1
Rattus norvegicus [16] = experiment: Distribution of tissue Radioactivity following Intravenous injection into castrated male rat prostate/blood at 4 hours time; format: ADME, organism-based; conditions: in vivo; method in brief: as §1
Rattus norvegicus [17] = experiment: Distribution of tissue Radioactivity following Intravenous injection into castrated male rat spleen at 0.5 hours time; format: ADME, organism-based; conditions: in vivo; method in brief: as §1
Rattus norvegicus [18] = experiment: Distribution of tissue Radioactivity following Intravenous injection into castrated male rat spleen at 4 hours time; format: ADME, organism-based; conditions: in vivo; method in brief: as §1
Rattus norvegicus [19] = experiment: Distribution of tissue Radioactivity following Intravenous injection into castrated male rat thyroid at 1 hour time; format: ADME, organism-based, Thyroid gland; conditions: in vivo; method in brief: as §1
Rattus norvegicus [20] = experiment: Distribution of tissue Radioactivity following Intravenous injection into castrated male rat thyroid at 2 hours time; format: ADME, organism-based, Thyroid gland; conditions: in vivo; method in brief: as §1
Rattus norvegicus [21] = experiment: Distribution of tissue Radioactivity following subcutaneous injection of […] of 5-alpha-DHT 15 min before the administration of the [125I]- tracer castrated male rat blood at 1 hour time; format: ADME, organism-based; conditions: in vivo, sc; method in brief: as §2
Rattus norvegicus [22] = experiment: Distribution of tissue Radioactivity following subcutaneous injection of […] of 5-alpha-DHT 15 min before the administration of the [125I]- tracer castrated male rat liver at 1 hour time; format: ADME, organism-based; conditions: in vivo, sc; method in brief: as §2
Rattus norvegicus [23] = experiment: Distribution of tissue Radioactivity following subcutaneous injection of […] of 5-alpha-DHT 15 min before the administration of the [125I]- tracer castrated male rat lung at 1 hour time; format: ADME, organism-based; conditions: in vivo, sc; method in brief: as §2
Rattus norvegicus [24] = experiment: Distribution of tissue Radioactivity following subcutaneous injection of […] of 5-alpha-DHT 15 min before the administration of the [125I]- tracer castrated male rat prostate/blood at 1 hour time; format: ADME, organism-based; conditions: in vivo, sc; method in brief: as §2
Rattus norvegicus [25] = experiment: Distribution of tissue Radioactivity following subcutaneous injection of […] of 5-alpha-DHT 15 min before the administration of the [125I]- tracer castrated male rat spleen at 1 hour time; format: ADME, organism-based; conditions: in vivo, sc; method in brief: as §2
[26] = target: T1, Androgen receptor (Homo sapiens) (UniProt P10275); conditions: CV-1
T1 sequence (whole entry): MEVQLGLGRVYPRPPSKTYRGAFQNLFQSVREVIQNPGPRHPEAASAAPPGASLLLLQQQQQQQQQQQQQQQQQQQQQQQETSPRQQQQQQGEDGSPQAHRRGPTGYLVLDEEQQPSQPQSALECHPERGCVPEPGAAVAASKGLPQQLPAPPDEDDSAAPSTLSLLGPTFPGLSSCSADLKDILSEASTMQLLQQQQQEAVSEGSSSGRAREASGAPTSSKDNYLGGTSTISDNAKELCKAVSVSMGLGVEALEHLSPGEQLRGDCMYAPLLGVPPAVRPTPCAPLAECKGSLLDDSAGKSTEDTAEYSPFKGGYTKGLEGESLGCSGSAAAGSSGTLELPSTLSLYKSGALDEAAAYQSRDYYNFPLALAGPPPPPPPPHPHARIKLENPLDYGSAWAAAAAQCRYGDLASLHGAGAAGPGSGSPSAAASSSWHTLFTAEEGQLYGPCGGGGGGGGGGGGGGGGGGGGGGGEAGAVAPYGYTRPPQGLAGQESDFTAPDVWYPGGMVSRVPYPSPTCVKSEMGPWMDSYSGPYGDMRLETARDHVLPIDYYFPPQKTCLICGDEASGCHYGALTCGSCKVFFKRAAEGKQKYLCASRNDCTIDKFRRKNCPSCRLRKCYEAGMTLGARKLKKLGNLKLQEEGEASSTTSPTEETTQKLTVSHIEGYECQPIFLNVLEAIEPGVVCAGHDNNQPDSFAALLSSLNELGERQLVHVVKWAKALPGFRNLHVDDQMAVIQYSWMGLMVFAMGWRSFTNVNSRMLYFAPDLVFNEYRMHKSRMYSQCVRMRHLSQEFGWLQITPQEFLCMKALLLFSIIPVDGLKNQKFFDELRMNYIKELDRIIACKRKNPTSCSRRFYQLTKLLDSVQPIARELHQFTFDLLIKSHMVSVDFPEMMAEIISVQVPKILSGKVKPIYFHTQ

In the case of `C[C@]12CCC(=O)CC1C[C@@H](I)[C@@H]1[C@@H]2CC[C@@]2(C)[C@H]1CC[C@]2(C)O` (stereo partly specified), the Biodistribution (Rattus norvegicus [1]) is reported as 9.7%, the Biodistribution (Rattus norvegicus [2]) is reported as 0.29% and the Biodistribution (Rattus norvegicus [3]) is reported as 0.3%. The Biodistribution (Rattus norvegicus [4]) was 0.08%, the Biodistribution (Rattus norvegicus [5]) was 0.23% and the Biodistribution (Rattus norvegicus [6]) was 3.55%. The Dose/g (Rattus norvegicus [7]) was 0.31%, the Dose/g (Rattus norvegicus [8]) was 0.24% and the Dose/g (Rattus norvegicus [9]) was 0.22%. The Dose/g (Rattus norvegicus [10]) was 0.28%, the Dose/g (Rattus norvegicus [11]) was 0.07% and the Dose/g (Rattus norvegicus [12]) was 0.07%. It also gave a Dose/g (Rattus norvegicus [13]) of 0.39%, a Dose/g (Rattus norvegicus [14]) of 0.44% and a Dose/g (Rattus norvegicus [15]) of 0.7%. It also gave a Dose/g (Rattus norvegicus [16]) of 1.19%, a Dose/g (Rattus norvegicus [17]) of 0.13% and a Dose/g (Rattus norvegicus [18]) of 0.17%. It also gave a Dose/g (Rattus norvegicus [19]) of 4.07%, a Dose/g (Rattus norvegicus [20]) of 3.55% and a Dose/g (Rattus norvegicus [21]) of 0.35%. It also gave a Dose/g (Rattus norvegicus [22]) of 0.36%, a Dose/g (Rattus norvegicus [23]) of 0.28% and a Dose/g (Rattus norvegicus [24]) of 0.66%. For the same molecule, the Dose/g (Rattus norvegicus [25]) was 0.18% and the RSA [26] was 28.
